Each structure is given as a SMILES string. Active and inactive are the calls of the source. The rule behind the calls is not given here.

The target in the first experiment is T1, Nuclear receptor subfamily 4 group A member 2 (Homo sapiens, UniProt P43354). As to the kind of experiment: Inverse agonist activity at Gal4-fused human Nurr1 LBD expressed in HEK293T cells co-expressing firefly luciferase assessed as luciferase activity incubated for 12 to 14 hrs by hybrid reporter gene assay.
T1 sequence (P43354 whole entry, the tested form may be a part): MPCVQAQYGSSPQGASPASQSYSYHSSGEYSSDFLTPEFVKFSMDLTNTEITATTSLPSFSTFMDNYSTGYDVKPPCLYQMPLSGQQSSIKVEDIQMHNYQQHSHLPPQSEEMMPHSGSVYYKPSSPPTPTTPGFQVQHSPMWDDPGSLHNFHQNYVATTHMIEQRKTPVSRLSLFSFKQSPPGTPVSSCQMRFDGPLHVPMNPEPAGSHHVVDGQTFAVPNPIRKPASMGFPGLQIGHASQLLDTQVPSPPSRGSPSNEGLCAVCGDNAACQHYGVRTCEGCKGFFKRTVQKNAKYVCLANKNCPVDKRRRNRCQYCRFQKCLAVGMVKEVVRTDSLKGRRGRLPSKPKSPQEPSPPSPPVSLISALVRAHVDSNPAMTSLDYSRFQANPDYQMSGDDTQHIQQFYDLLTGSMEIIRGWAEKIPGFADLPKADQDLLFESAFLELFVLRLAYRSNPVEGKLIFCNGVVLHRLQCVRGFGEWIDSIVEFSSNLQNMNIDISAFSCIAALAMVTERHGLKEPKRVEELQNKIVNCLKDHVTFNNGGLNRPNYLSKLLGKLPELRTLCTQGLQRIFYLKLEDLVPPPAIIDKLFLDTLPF
Settings: not given
The experiment is classed as cell-based. The gist of the method: (§1)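 HEK293T cells, seeded 3 × 10⁴/well the day before, were transiently transfected with a Gal4–human Nurr1 LBD hybrid receptor, a Gal4-responsive firefly luciferase reporter (pFR-Luc) and SV40-renilla luciferase. Five hours later cells received compound in Opti-MEM with 0.1% DMSO for 12−14 h, then a dual-luciferase read-out. Firefly/renilla ×1000 gave RLU; fold activation was taken vs DMSO. Duplicates, ≥3 independent runs; EC50/IC50 are mean SD.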
For `O=C(O)CCCNc1ccnc2cc(Cl)ccc12`, the IC50 was 132 µM.
For `Clc1ccc2cccnc2c1`, the IC50 stood at 89 µM.

The next experiment has as its target T1, Nuclear receptor subfamily 4 group A member 2. Nature of the experiment: Agonist activity at Gal4-fused human Nurr1 LBD expressed in HEK293T cells co-expressing firefly luciferase assessed as luciferase activity at 300 uM incubated for 12 to 14 hrs by hybrid reporter gene assay. The experiment is classed as cell-based. The note with it: time 12-14 hrs. The gist of the method:
as §1
As for `Nc1ccnc2c(F)cccc12`, the outcome was inactive.
Take `Nc1cnc2cc(Cl)ccc2c1`: the outcome was inactive.
Consider `Clc1ccc2c(Cl)ccnc2c1`, for which the outcome was inactive.
On the same count and under the same terms, next, `Nc1ccnc2c(C(F)(F)F)cccc12`: “inactive”; `Nc1ccnc2ccccc12`: “inactive”.

For another experiment the target is unchanged. As to the kind of experiment: Agonist activity at Gal4-fused human Nurr1 LBD expressed in HEK293T cells co-expressing firefly luciferase assessed as luciferase activity at 100 uM incubated for 12 to 14 hrs by hybrid reporter gene assay. The experiment is classed as cell-based. The following applies: time 12-14 hrs. Put shortly:
as §1
As to `Nc1c(Cl)ccc2ncccc12`, the outcome was inactive.
On to `CCN(CC)CCCC(C)Nc1cc(C)nc2c(Cl)cccc12` (stereo not drawn), for which the result was inactive.
For `Nc1ccc(Cl)c2ncccc12`, the result was inactive.
For `Nc1ccc2ccc(Cl)cc2n1`, the result was inactive.
Still for that read-out and setting: the result for `CCN(CC)Cc1cc(Nc2cc(C)nc3c(Cl)cccc23)ccc1O` reads “inactive”.

The target is the same in a further experiment. As to the kind of experiment: Agonist activity at Gal4-fused human Nurr1 LBD expressed in HEK293T cells co-expressing firefly luciferase assessed as luciferase activity at 30 uM incubated for 12 to 14 hrs by hybrid reporter gene assay. The following applies: time 12-14 hrs. Format: cell-based. Put shortly:
as §1
As to `CC1CCC(Nc2ccnc3cc(Cl)ccc23)CC1` (stereo not drawn), the outcome was inactive.
Still for that read-out and setting: the result for `Oc1ccc(Nc2ccnc3cc(Cl)ccc23)cc1` reads “inactive”.

For the next experiment the target is unchanged. As to the kind of experiment: Agonist activity at Gal4-fused human Nurr1 LBD expressed in HEK293T cells co-expressing firefly luciferase assessed as luciferase activity at 10 uM incubated for 12 to 14 hrs by hybrid reporter gene assay. The experiment is classed as cell-based. The note with it: time 12-14 hrs. Put shortly: as §1
On to `Clc1ccc2c(NCc3ccccc3)ccnc2c1`, for which the outcome was inactive.
In the case of `CC(CCCN(C)C)Nc1cccc2c(Cl)cccc12` (stereo not drawn), the outcome was inactive.
On to `O=C(OCC(O)CO)c1ccccc1Nc1ccnc2cc(Cl)ccc12` (stereo not drawn), for which the result was inactive.

The target is the same in a further experiment. Nature of the experiment: Agonist activity at Gal4-fused human Nurr1 LBD expressed in HEK293T cells co-expressing firefly luciferase assessed as luciferase activity at 200 uM incubated for 12 to 14 hrs by hybrid reporter gene assay. Format: cell-based. The note with it: time 12-14 hrs. Put shortly: as §1
As to `Nc1cncc2c(Cl)cccc12`, the outcome was inactive.

For another experiment, the target named is T2, Retinoic acid receptor RXR-alpha (Homo sapiens) (UniProt P19793).
T2 sequence (whole entry): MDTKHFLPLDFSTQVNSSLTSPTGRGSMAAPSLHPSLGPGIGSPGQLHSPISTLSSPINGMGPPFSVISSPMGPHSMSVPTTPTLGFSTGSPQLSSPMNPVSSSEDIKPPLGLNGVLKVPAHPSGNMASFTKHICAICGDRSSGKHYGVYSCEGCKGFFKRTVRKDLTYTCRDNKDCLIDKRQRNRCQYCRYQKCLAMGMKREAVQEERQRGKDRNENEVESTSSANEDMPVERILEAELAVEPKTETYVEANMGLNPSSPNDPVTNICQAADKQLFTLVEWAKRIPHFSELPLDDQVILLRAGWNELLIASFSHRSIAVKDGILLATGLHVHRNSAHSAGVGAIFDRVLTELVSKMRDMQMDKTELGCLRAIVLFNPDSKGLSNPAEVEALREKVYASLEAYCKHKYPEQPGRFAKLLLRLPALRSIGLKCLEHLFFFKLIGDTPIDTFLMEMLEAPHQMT
As to the kind of experiment: Agonist activity at full length human RxRalpha heterodimer response element DR5 expressed in HEK293T cells co-expressing firefly luciferase assessed as firefly luciferase activity up to 100 uM incubated for 12 to 14 hrs by hybrid reporter gene assay. The note with it: filed as agonist, dose microM <=100, time 12-14 hrs. The experiment is classed as cell-based. Put shortly: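 Full-length receptor assay in HEK293T cells transiently cotransfected with pFR-Luc-DR5 reporter, human Nurr1 (pcDNA3.1-hNurr1-NE), human RXR (pSG5-hRXR) and SV40-renilla. Five hours post-transfection, compound was added in Opti-MEM with 0.1% DMSO for 12−14 h, then a dual-luciferase read-out. Firefly/renilla ×1000 gave RLU, expressed as fold over DMSO control. Duplicates, ≥3 independent experiments.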
For `Cc1cc(N)c2cccc(Cl)c2n1`, the result was Active.

For another experiment, the target named is T1, Nuclear receptor subfamily 4 group A member 2. Nature of the experiment: Agonist activity at Gal4-fused human Nurr1 LBD expressed in HEK293T cells co-expressing firefly luciferase assessed as luciferase activity incubated for 12 to 14 hrs by hybrid reporter gene assay. Format: cell-based.
Settings: not given
For the compound `Cc1cc(NC(C)C(C)C)c2cccc(Cl)c2n1` (stereo not drawn), the EC50 was 17 µM.
On to `Nc1cc(Cl)cc2ncccc12`, for which the EC50 came out at 19 µM.
On to `Cc1cc(NC(C)C)c2cccc(Cl)c2n1`, for which the EC50 amounted to 31 µM.
With `Cc1cc(N)c2ccc(Cl)cc2n1`, the EC50 is 33 µM.
As to `Nc1ccnc2c(Cl)cccc12`, the EC50 is 49 µM.
As for `CCCCNc1cc(C)nc2c(Cl)cccc12`, the EC50 is 12 µM.
Still for that read-out and setting: the result for `CCN(CC)Cc1cccc(Nc2ccnc3cc(Cl)ccc23)c1` reads 116 µM; that for `Nc1ccnc2ccc(Cl)cc12`, 117 µM; that for `Nc1ccnc2cc(Cl)ccc12`, 259 µM.

(Values after ChEMBL document CHEMBL4823246, “Fragment-like Chloroquinolineamines Activate the Orphan Nuclear Receptor Nurr1 and Elucidate Activation Mechanisms” (J Med Chem, 2021).)
